# Rows were chosen to be rich in hits. Some 1.5% of all compounds tested hit in one or more screens of this group.
# LANA-H2A inh = blocks KSHV LANA binding to histone H2A/H2B | Q9QR71 | AID 2629 | inhibition, % (concentration not given with the values) | cell-free LANA-H2A/H2B peptide, fluorescence polarization | actives 0.6% (n = 320,000); in the data active = inhibition mostly above about 10%, no sharp cut-off; inactive = mostly below about 6.7%
# CAL PDZ FP-1 = inhibitors of human CAL PDZ peptide binding. Q9HD26. purified CAL PDZ, TMR-peptide fluorescence polarization, 1 h. inhibition, % at 24.9 µM. actives 0.92% (n = 300,000);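 active = mean inhibition of at least 30% with at least half of replicates also reaching 30%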;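 note: 0% = DMSO neutral control and 100% = excess unlabeled competitor peptide PRC23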
# C-LANA FP = blocks KSHV LANA C-terminal domain binding to DNA | MBP-C-LANA/FAM-LBS DNA binding, fluorescence polarization | inhibition, % at 9 µM | actives 0.078% (n = 340,000);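 active = highest replicate inhibition at or above 60% at 9 µM, even if other replicates fall short; inactive = all replicates below 60% inhibition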;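 note: 0% = neutral control wells and 100% = 4 µM acridine orange control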
# CaV13 FRET inh = Primary screen for inhibitors of IQ motif and Ca2+-dependent inactivation inhibitor domain binding in CACNA1D, Förster resonance energy transfer in living cells, …; actives 0.098% (n = 340,000); HEK cells, CFP/YFP FRET ICDI-IQ, plate reader, 10 min; percent FRET-ratio fall versus neutral wells; AID 743397; inhibition, % at 12.3 µM;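 active = mean replicate inhibition of at least 30% and at least 1% of replicates passing that level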;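 note: 0% = median of the neutral control wells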
# CAL PDZ FP-2 = blocks peptide binding to human CAL PDZ domain; AID 504414; purified CAL PDZ, TMR-peptide fluorescence polarization, 1 h; inhibition, % at 20 µM; Q9HD26; actives 0.02% (n = 330,000);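 active = highest replicate inhibition of at least 40%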;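 note: plate controls were DMSO neutral control wells for no effect and unlabeled competitor peptide control wells for full effect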
#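 Material: tagged CAL PDZ domain; buffer or medium: 25 mM sodium phosphate pH 7.4, 150 mM NaCl, TCEP, IgG, Thesit; compound dosing: single point, 20 µM; schedule: 1 h incubation at room temperature before polarization reading; measured by: FP readout, S and P plane fluorescence; read-out basis: percent inhibition from loss of millipolarization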
# Keap1 Nrf2 FP = Keap1-Nrf2 (human) interaction inhibition; Keap1 Kelch-Nrf2 peptide fluorescence polarization, 1536-well; actives 0.15% (n = 340,000); Q14145; inhibition, % at 9.4 µM; in the data active = inhibition above about 12%;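 note: human Keap1 Kelch domain with fluorescein labeled Nrf2 9mer peptide probe; 0% = neutral control wells and 100% = peptide positive control; higher means more block of Keap1 binding to Nrf2 peptide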
# Target sequence (Q14145 whole entry, looked up, the tested form may be a part): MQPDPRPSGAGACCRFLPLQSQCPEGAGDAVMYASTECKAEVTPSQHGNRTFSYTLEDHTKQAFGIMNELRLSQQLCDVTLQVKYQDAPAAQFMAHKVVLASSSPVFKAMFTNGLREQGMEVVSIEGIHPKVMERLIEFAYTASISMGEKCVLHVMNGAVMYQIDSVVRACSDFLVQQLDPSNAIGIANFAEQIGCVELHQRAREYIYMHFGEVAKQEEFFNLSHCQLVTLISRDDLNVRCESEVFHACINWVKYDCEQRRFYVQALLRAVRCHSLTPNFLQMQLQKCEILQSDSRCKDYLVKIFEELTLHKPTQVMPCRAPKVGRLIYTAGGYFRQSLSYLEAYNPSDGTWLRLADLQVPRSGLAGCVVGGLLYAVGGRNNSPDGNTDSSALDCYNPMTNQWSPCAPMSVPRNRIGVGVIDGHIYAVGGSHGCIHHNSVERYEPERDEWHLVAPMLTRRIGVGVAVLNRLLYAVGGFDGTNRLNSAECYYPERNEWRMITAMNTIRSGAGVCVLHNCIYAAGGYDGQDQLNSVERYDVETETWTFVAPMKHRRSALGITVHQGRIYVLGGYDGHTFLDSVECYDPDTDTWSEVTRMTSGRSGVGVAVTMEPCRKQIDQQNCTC
# * = called active by the depositor; i = inactive; · = no result shown; + = active, no number.
SMILES,LANA-H2A inh,CAL PDZ FP-1,C-LANA FP,CaV13 FRET inh,CAL PDZ FP-2,Keap1 Nrf2 FP
Cc1ccc(NC(=O)CN(C)CC(=O)NC2CCCc3ccccc32)cc1 (centres undefined),-2,-4,0,-7,-2,1
CCN(CC)CCCNC(=O)c1cn(CC(C)C)c(=O)c2c1c1ccccc1n2C,3,50*,0,-4,-1,-2
COc1ccc(NC(=O)CSc2nnc(CCC(=O)Nc3ccc(C)c(Cl)c3)n2C)cc1,0,-24,1,·,0,3
CN(C)c1ccc(C(=O)OCC(=O)NC2CCCCCC2)cc1,1,32*,1,-4,28,1
CNC(=O)/C(C#N)=C/c1c(N(Cc2ccccc2)Cc2ccccc2)nc2ccccn2c1=O,·,3,5,-4,-1,3
Cc1ccc2cc3c(N)c(C(=O)N4CCOCC4)sc3nc2c1,1,53*,3,·,0,-4
C/C(=N\NC(=O)c1nnn(-c2nonc2N)c1CSc1ccc(C)cc1)c1cccs1,·,·,·,-4,·,·
CSc1ccccc1C(=O)NCCCn1ccnc1,-1,61*,0,-4,17,2
Cc1[nH]c2ccccc2c1CC(=O)Nc1ccc(Nc2cccnc2)c(-c2ccc(OC(F)(F)F)cc2)c1,·,·,·,-2,·,·
COc1ccc(C(=O)c2[nH]c(N)c(C(=O)c3c[nH]c4ccccc34)c2-c2ccc(OC)cc2)cc1,·,·,·,-17,·,·
Cc1nnc(SC(C)C#N)n1-c1ccccc1 (centres undefined),0,76*,0,8,0,-4
O=C(c1cc[n+]([O-])cc1)N1CCCC(N2CCN(c3cccc(C(F)(F)F)c3)CC2)C1 (centres undefined),21*,-2,-2,-6,-1,-1
Nc1c(Cl)cc(N=Nc2ccccc2)cc1Cl,·,+,2,-14,0,4
CCOC(=O)N1CCN(C(=O)C[C@@H]2C[C@@]3(C(=O)OC)CCCCC=C3N(CCc3ccc(OC)c(OC)c3)C2=O)CC1,·,·,·,-16,·,·
COc1ccccc1/C=N/Nc1nc(C)cc(=O)[nH]1,·,·,·,40*,·,·
CC(C)c1cn(C2OC(COC(=O)c3ccccc3)C(OC(=O)c3ccccc3)C2OC(=O)c2ccccc2)c(=O)[nH]c1=O (centres undefined),2,-5,1,-6,0,4
COc1ccc(Nc2nc3ccccc3nc2NS(=O)(=O)c2cccs2)cc1,-2,48*,14,-3,-2,4
COc1cccc(N/C=C/C(=O)c2ccc(Cl)cc2)c1,i,-2,2,-6,-2,-3
N/C(=N\OC(=O)Cc1ccccc1[N+](=O)[O-])c1cccnc1,-5,77*,5,-6,·,-6
C[C@@H]1CN(c2ccc(N3CCN(C(=O)OC(C)(C)C)C[C@@H]3C)cc2C#N)C[C@H](C)O1,·,·,·,-10,·,·
Cc1nn(Cc2ccc(Cl)cc2)c(C)c1NC(=O)c1cc(-c2ccco2)on1,-1,-4,10,-6,·,1
CC1CN(C(=O)Cn2cc(S(=O)(=O)CC(=O)N(C)c3ccccc3)c3ccccc32)CC(C)O1 (centres undefined),-1,1,0,-12,-2,-4
Nc1c(/C=C2/C=CC(=O)C(O)=C2)c(=O)nc2sc(CC(=O)N3CCCCC3)nn12,8,17,108*,-3,-2,-3
COc1ccccc1C(=O)N1CCC2CCN(C(=O)OC(C)(C)C)C2C1 (centres undefined),·,·,·,-12,·,·
O=C(C(=O)N1CCC(CNS(=O)(=O)c2ccccc2OC(F)(F)F)CC1)c1cccs1,·,·,·,-8,·,·
SMILES,LANA-H2A inh,CAL PDZ FP-1,C-LANA FP,CaV13 FRET inh,CAL PDZ FP-2,Keap1 Nrf2 FP
COC(=O)C1=CN(C)C=C(C(=O)OC)C1c1ccccc1Cl,0,-2,-1,36*,-2,-2
O=C1CCCN1CC(O)CS(=O)(=O)Cc1ccccc1Cl (centres undefined),-2,10,-2,-20,0,-8
Cc1ccc(S(=O)(=O)Nc2ccc(NC(=O)Nc3cccc(C(F)(F)F)c3)cc2)cc1,3,74*,-2,-19,-2,0
O=C1NC(c2ccc3c(c2)OCO3)c2c(-c3ccccc3)n[nH]c21 (centres undefined),·,·,·,-3,·,·
Cc1ccccc1S(=O)(=O)NC(=O)C1(C)CCN1C(=O)C1(c2ccccc2)CC1 (centres undefined),·,·,·,-5,·,·
CN(CC1COCCO1)C(=O)c1cc(COc2c(F)cccc2F)on1 (centres undefined),116*,0,-2,-6,-1,7
O=C1NC2=C(C(=O)CCC2)C(c2ccccc2Cl)N1 (centres undefined),-1,-1,0,-6,-3,1
CCCNC(=O)c1ccccc1NC(=O)C1=CSCCO1,-6,78*,0,-3,0,-3
Cc1cc(NCC2CCCO2)n2c(nc3ccccc32)c1C#N (centres undefined),2,-2,2,-3,-2,1
O=C(OCCN1C(=O)c2ccccc2C1=O)c1cc(S(=O)(=O)N2CCOCC2)ccc1Cl,0,-3,-1,-3,-1,2
CCN(CC)C1=C(Cl)C(=O)C(Cl)C12OCCO2 (centres undefined),12*,·,·,-18,·,·
CCN(CC)CCN1C2=C(C(=O)CC(C)(C)C2)C(c2cccc(F)c2)C2=C1CC(C)(C)CC2=O,1,1,10,123*,0,-4
O=C(Nc1ccccc1C(=O)N1CCN(c2ccccc2)CC1)c1ccco1,0,47*,1,-9,0,3
Cc1cccc(C(=O)Nc2ccn(C)n2)c1,·,55*,0,-7,0,-2
O=C(COc1ccc([N+](=O)[O-])cc1Cl)N1CCc2ccccc21,-1,10,0,-4,0,6
CCOC(=O)[C@@H]1CSCCS(=O)(=O)N1C(=O)[C@H](CC(C)C)NC(=O)OC(C)(C)C,·,·,·,-4,·,·
CCN(CC)S(=O)(=O)c1cc(NC(=O)CNc2cccc(S(=O)(=O)N3CCCC3)c2)ccc1C,-4,3,0,·,-2,0
COc1ccc(Br)cc1CN(C)C(=O)C1=CC=CN2CCS(=O)(=O)N=C12,3,14,1,-7,0,-1
CCOc1ccc(NC(=O)CSc2nnnn2-c2ccc(C(N)=O)cc2)cc1,1,66*,2,-4,·,-1
COC(=O)c1ccc(C(=O)OC)c(NC(=O)CN(c2ccc3c(c2)OCO3)S(C)(=O)=O)c1,3,11,0,-6,-2,0
COc1ccccc1N(CC(=O)N(C)Cc1ccccc1)S(=O)(=O)c1cccs1,+,-4,-2,-2,-1,-4
